The values below come from paper PMC11102597 (Molecular cell, 2023).

Data set [1] deals with T1, PaMx33-Acb2 (Pseudomonas phage PaMx33, UniProt A0A1C8HPQ3). As to the kind of experiment: biochemical. The settings on record: for binding to Acb2 (ITC): WT PaMx33-Acb2. Type of data set: binding.
Data set [2] has as its target T2, Acb2 protein (PaMx33-Acb2) (Pseudomonas phage PaMx33, UniProt A0A1C8HPQ3). Put plainly: Native gel. The class given is binding, P. aeruginosa phage PaMx33. The settings on record: WT PaMx33-Acb2 14.3 μM.
In data set [3] the target is T2, Acb2 protein (PaMx33-Acb2). The following applies: Figure S1A–B; cited from earlier work.
The target of data set [4] is T3, CHI14-Acb2 (Serratia phage CHI14, UniProt A0A1Z1LXK7).
T3 sequence (A0A1Z1LXK7 1-96): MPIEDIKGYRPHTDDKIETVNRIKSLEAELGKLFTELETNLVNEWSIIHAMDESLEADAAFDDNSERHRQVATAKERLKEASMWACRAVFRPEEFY
As to the kind of experiment: Native gel shift assay with CHI14-Acb2. The class given is binding. In a few lines:
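Recombinant Acb2, expressed in E. coli BL21 (DE3) with 12 h induction at 18°C, was purified as a His6-SUMO fusion on Ni-NTA, cut with Ulp1, then gel-filtered in 10 mM Tris-HCl pH 8.0, 500 mM NaCl, 5 mM DTT. Protein (14.3 μM) was preincubated 10 min at 18°C with cyclic dinucleotides (1.8, 3.6, 7.2 μM). Samples were run on 5% native polyacrylamide gels and stained with Coomassie blue.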

The target in another data set is T4-Acb2 (Enterobacteria phage T4, UniProt P13314). As to the kind of experiment: ITC binding to T4-Acb2. Also noted: species or system Escherichia phage T4.
T4-Acb2, sequence (P13314 whole entry): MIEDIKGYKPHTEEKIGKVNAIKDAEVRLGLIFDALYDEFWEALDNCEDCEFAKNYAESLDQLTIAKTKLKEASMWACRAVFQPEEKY
In data set [5] the target is T1, PaMx33-Acb2. The settings on record: WT Acb2; cited from earlier work.
In the next data set the target is JBD67-Acb2 (Pseudomonas phage JBD67, UniProt P0DX89). Put plainly: ITC binding to JBD67-Acb2. Also noted: species or system P. aeruginosa phage JBD67.
JBD67-Acb2, sequence (P0DX89 whole entry): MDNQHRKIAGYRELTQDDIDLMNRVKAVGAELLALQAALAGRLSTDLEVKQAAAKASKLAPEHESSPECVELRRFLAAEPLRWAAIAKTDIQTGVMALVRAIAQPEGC
Data set [6] concerns the target T3, CHI14-Acb2. As to the kind of experiment: ITC binding to CHI14-Acb2.
Data set [7] addresses T4, Y11A Acb2 mutant (Pseudomonas phage PaMx33, UniProt A0A1C8HPQ3, Y11A). The following applies: method not stated here; cited from earlier work.
The target in data set [8] is T5, K26A Acb2 mutant (Pseudomonas phage PaMx33, UniProt A0A1C8HPQ3, K26A). The following applies: method not stated here; cited from earlier work.
T5 sequence (A0A1C8HPQ3 whole entry K26A): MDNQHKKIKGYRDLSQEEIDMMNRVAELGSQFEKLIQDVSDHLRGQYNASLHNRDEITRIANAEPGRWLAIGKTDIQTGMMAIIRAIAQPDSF
The target of the next data set is T6, Acb2 R67A mutant (Pseudomonas phage PaMx33, UniProt A0A1C8HPQ3, R67A).
T6 sequence (A0A1C8HPQ3 1-93 R67A): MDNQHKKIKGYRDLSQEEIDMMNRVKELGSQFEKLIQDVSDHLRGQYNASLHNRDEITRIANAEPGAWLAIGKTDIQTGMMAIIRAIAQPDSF
As to the kind of experiment: ITC binding to PaMx33-Acb2 R67A mutant. The following applies: in vitro. Also noted: species or system P. aeruginosa phage PaMx33.

The next data set addresses T7, D61R mutant of T4-Acb2 (Enterobacteria phage T4, UniProt P13314, D61R).
T7 sequence (P13314 1-88 D61R): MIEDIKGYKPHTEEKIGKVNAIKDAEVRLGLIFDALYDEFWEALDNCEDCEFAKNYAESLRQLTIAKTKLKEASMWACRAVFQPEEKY
Put plainly: ITC binding to T4-Acb2 D61R mutant. Also noted: species or system Escherichia phage T4.

Data set [9] has as its target T4, Y11A Acb2 mutant. As to the kind of experiment: Native gel shift assay with Acb2 Y11A mutant. Type of data set: binding, P. aeruginosa phage PaMx33.
In data set [10] the target is NucC (Pseudomonas aeruginosa, UniProt P0DTF8). Put plainly: In vitro NucC activity assay. The class given is biochemical, P. aeruginosa strain ATCC 27853 (Pa278). The following applies: cA3 5 nM.
Data set [11] has as its target T1, PaMx33-Acb2. Put plainly: HPLC analysis of cA3 binding and release by Acb2. Also noted: species or system P. aeruginosa phage PaMx33.
Data set [12] has as its target T5, K26A Acb2 mutant. Put plainly: Native gel shift assay with Acb2 K26A mutant. The class given is binding, P. aeruginosa phage PaMx33. On the technique in general: Mobility shift assays separate free from complexed probe on a gel.
The target of a further data set is T8, Acb2 T74A mutant (Pseudomonas phage PaMx33, UniProt A0A1C8HPQ3, T74A).
T8 sequence (A0A1C8HPQ3 1-93 T74A): T6 sequence (A0A1C8HPQ3 1-93 R67A) with A67R, T74A
As to the kind of experiment: ITC binding to PaMx33-Acb2 T74A mutant. Also noted: species or system P. aeruginosa phage PaMx33.

The data set “crystal structure” concerns the molecule itself. Put plainly: crystal structure.
Data set [13] addresses T9, NucC (Pseudomonas aeruginosa, UniProt P0DTF8).
T9 sequence (P0DTF8 whole entry, looked up): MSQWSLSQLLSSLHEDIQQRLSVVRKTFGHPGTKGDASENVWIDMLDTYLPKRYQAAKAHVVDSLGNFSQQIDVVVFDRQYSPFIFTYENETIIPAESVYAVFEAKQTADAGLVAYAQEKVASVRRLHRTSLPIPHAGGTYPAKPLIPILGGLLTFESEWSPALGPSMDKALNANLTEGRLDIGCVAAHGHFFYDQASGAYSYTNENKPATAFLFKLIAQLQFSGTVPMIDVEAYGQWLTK
Put plainly: In vitro NucC activity assay. Type of data set: biochemical, P. aeruginosa strain ATCC 27853 (Pa278). The settings on record: NucC 10 nM, cA3 5 nM, Acb2 50 nM.

Residue numbers refer to the chain shown, from its start. Where two headings read alike, the source gives them in different places.

T2 sequence (A0A1C8HPQ3 whole entry): as the sequence (A0A1C8HPQ3 whole entry K26A) above, with A26K counted along it
T1 sequence (A0A1C8HPQ3 whole entry): as the sequence (A0A1C8HPQ3 whole entry K26A) above, with A26K counted along it
T4 sequence (A0A1C8HPQ3 whole entry Y11A): as the sequence (A0A1C8HPQ3 whole entry K26A) above, with Y11A, A26K counted along it

In turn, `Nc1nc2c(ncn2[C@@H]2O[C@@H]3COP(=O)(O)O[C@@H]4[C@H](O)[C@@H](COP(=O)(O)O[C@H]3[C@H]2O)O[C@H]4n2cnc3c(N)ncnc32)c(=O)[nH]1` [3’,2’-cGAMP] came in with a Kd on PaMx33-Acb2 [1] of approximately 298 nM. Besides, the “shift of the Acb2 protein / binding (native gel)” value in data set [2] was “significant shift”.

As for `Nc1ncnc2c1ncn2[C@@H]1O[C@@H]2COP(=O)(O)O[C@H]3[C@@H](O)[C@H](n4cnc5c(N)ncnc54)O[C@@H]3COP(=O)(O)O[C@H]2[C@H]1O` [3’,3’-cAA, c-di-AMP], the “binding to Acb2 (previous work)” value in [3] is on record as “binds”.

As to `Nc1nc2c(ncn2[C@@H]2O[C@@H]3COP(=O)(O)O[C@H]4[C@@H](O)[C@H](n5cnc6c(N)ncnc65)O[C@@H]4COP(=O)(O)O[C@H]3[C@H]2O)c(=O)[nH]1` [3’,3’-cGAMP], on CHI14-Acb2 [4], the “shift of the CHI14-Acb2 protein (native gel)” value is recorded as “almost no shift”. In addition, the Kd on T4-Acb2 is approximately 84.4 nM; at PaMx33-Acb2 [5], approximately 87 nM; at JBD67-Acb2, approximately 99 nM; on CHI14-Acb2 [6], approximately 62.4 nM. Besides, the “binding to Acb2 (previous work)” value in data set [3] is on record as “binds”. Besides, the “binding to Y11A Acb2 mutant” value on Y11A Acb2 mutant [7] is “lose their binding”. Also, at K26A Acb2 mutant [8], the “binding to K26A Acb2 mutant” value was “lose their binding”.

Take `Nc1nc2c(ncn2[C@@H]2O[C@@H]3COP(=O)(O)O[C@H]4[C@@H](O)[C@H](n5ccc(=O)[nH]c5=O)O[C@@H]4COP(=O)(O)O[C@H]3[C@H]2O)c(=O)[nH]1` [3’,3’-cUG, 3’,3’-c-UMP-GMP]: the “binding to Acb2 (previous work)” value in data set [3] is reported as “binds”.

Turning to `O=c1ccn([C@@H]2O[C@@H]3COP(=O)(O)O[C@H]4[C@@H](O)[C@H](n5ccc(=O)[nH]c5=O)O[C@@H]4COP(=O)(O)O[C@H]3[C@H]2O)c(=O)[nH]1` [3’,3’-cUU, 3’,3’-c-di-UMP], the “binding to Acb2 (previous work)” value in data set [3] is listed as “binds”.

Take `Nc1ncnc2c1ncn2[C@@H]1O[C@@H]2COP(=O)(O)O[C@H]3[C@@H](O)[C@H](n4cnc5c(N)ncnc54)O[C@@H]3COP(=O)(O)O[C@H]3[C@@H](O)[C@H](n4cnc5c(N)ncnc54)O[C@@H]3COP(=O)(O)O[C@H]2[C@H]1O` [cA3, 3’3’3’-cyclic AMP-AMP-AMP]: the “binding (ITC)” value is listed as “abolished” on Acb2 R67A mutant, “unable to bind” on D61R mutant of T4-Acb2, “does not bind” on T4-Acb2 (T4-Acb2) and “does not bind” at CHI14-Acb2 [6] (CHI14-Acb2). The “binding / shift (native gel)” value on Y11A Acb2 mutant [9] and at K26A Acb2 mutant [12] was “significant shift” in each case. The “DNA cleavage activity of NucC” value on NucC [10] (NucC 10 nM) is “activates”. Also, the “NucC activity with cA3 released after proteolysis of WT Acb2” value at NucC [10] (Acb2 50 nM, proteinase K 1 μM) was “again activated”. The “remaining cA3 after incubation with Acb2 (HPLC)” value at PaMx33-Acb2 [11] (40 μM Acb2, 4 μM cA3) is reported as “depletes any detectable molecules”. Moreover, on PaMx33-Acb2 [11] (proteinase K treatment), the “cA3 after proteolysis of Acb2 (HPLC)” value is given as “released back into the buffer unmodified”. For the same molecule, the Kd is approximately 3.5 nM on JBD67-Acb2, approximately 1.5 nM at PaMx33-Acb2 [1] and approximately 291 nM at Acb2 T74A mutant. Also, the “shift of the Acb2 protein / binding (native gel)” value in data set [2] was “significant shift”.

`Nc1ncnc2c1ncn2[C@@H]1O[C@@H]2COP(=O)(O)O[C@H]3[C@@H](O)[C@H](n4cnc5c(N)ncnc54)O[C@@H]3COP(=O)(O)O[C@H]3[C@@H](O)[C@H](n4cnc5c(N)ncnc54)O[C@@H]3COP(=O)(O)O[C@H]3[C@@H](O)[C@H](n4cnc5c(N)ncnc54)O[C@@H]3COP(=O)(O)O[C@H]3[C@@H](O)[C@H](n4cnc5c(N)ncnc54)O[C@@H]3COP(=O)(O)O[C@H]3[C@@H](O)[C@H](n4cnc5c(N)ncnc54)O[C@@H]3COP(=O)(O)O[C@H]2[C@H]1O` [cA6]: the “shift of the Acb2 protein / binding (native gel)” value in data set [2] was “does not shift”.

For the molecule `Nc1nc2c(ncn2[C@@H]2O[C@@H]3COP(=O)(O)O[C@H]4[C@@H](O)[C@H](n5cnc6c(N)ncnc65)O[C@@H]4COP(=O)(O)O[C@H]4[C@@H](O)[C@H](n5cnc6c(N)ncnc65)O[C@@H]4COP(=O)(O)O[C@H]3[C@H]2O)c(=O)[nH]1` [cAAG, 3’3’3’-cAAG], the Kd on PaMx33-Acb2 [1] was approximately 2.7 nM. In data set [2], the “shift of the Acb2 protein / binding (native gel)” value is on record as “significant shift”.

In the case of `Nc1ccn([C@@H]2O[C@@H]3COP(=O)(O)O[C@H]3[C@H]2O)c(=O)n1` [cCMP], the “binding to Acb2 (ITC)” value on PaMx33-Acb2 [1] was “does not bind”. In addition, the “shift of the Acb2 protein / binding (native gel)” value in data set [2] is given as “does not bind”.

As to `O=c1ccn([C@@H]2O[C@@H]3COP(=O)(O)O[C@H]3[C@H]2O)c(=O)[nH]1` [cUMP], the “binding to Acb2 (ITC)” value on PaMx33-Acb2 [1] is “does not bind”. In addition, in data set [2], the “shift of the Acb2 protein / binding (native gel)” value is recorded as “does not bind”.

B1: Acb2 from P. aeruginosa phage PaMx33 (natural protein, Pseudomonas aeruginosa phage PaMx33, UniProt A0A1C8HPQ3 1-93, looked up)
chain: T6 sequence (A0A1C8HPQ3 1-93 R67A) with A67R
Regarding B1, the “stoichiometry N” value in the data set “crystal structure” was found to be 6.

B2: WT Acb2: anti-CBASS protein Acb2 from P. aeruginosa phage PaMx33, cyclic oligonucleotide sponge (protein)
chain: T6 sequence (A0A1C8HPQ3 1-93 R67A) with A67R
modifications: left off: His6-SUMO, end not stated, cleaved
Regarding B2, the “effect on cA3-activated NucC activity” value with NucC [13] was “significantly decreased”.

As a reminder, the Kd is the equilibrium constant for the complex coming apart. A word on the stoichiometry N: it is a count of units in the complex or per binding partner.
